# Screens from PubChem.
# Sampled rows, rich in hits. Any-hit rate of the full collection: about 1.1%.
# hK5 inh = inhibitors of human kallikrein 5. hit rate 0.59% among 210,000. inhibition, % at 5 µM. recombinant hK5, fluorogenic AMC substrate cleavage;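 active means inhibition of 40% or more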;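 further: 0% = enzyme controls without compound and 100% = no-enzyme blanks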
# Furin inhibitor = human furin inhibition; purified furin, fluorogenic substrate cleavage; AID 463115; inhibition, % at 20 µM or 30 µM; hit rate 0.061% among 220,000; in the data active means inhibition above about 25%
# FXIIa inh 1536 = factor XIIa (human) inhibition. P00748. purified FXIIa, Boc-QGR-AMC fluorogenic substrate, 2 h. inhibition, % at 5 µM. hit rate 0.3% among 220,000; in the data active means inhibition above about 40%;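 further: 0% = enzyme with no compound and 100% = blank without enzyme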
# Target sequence (P00748 20-372 limits assumed): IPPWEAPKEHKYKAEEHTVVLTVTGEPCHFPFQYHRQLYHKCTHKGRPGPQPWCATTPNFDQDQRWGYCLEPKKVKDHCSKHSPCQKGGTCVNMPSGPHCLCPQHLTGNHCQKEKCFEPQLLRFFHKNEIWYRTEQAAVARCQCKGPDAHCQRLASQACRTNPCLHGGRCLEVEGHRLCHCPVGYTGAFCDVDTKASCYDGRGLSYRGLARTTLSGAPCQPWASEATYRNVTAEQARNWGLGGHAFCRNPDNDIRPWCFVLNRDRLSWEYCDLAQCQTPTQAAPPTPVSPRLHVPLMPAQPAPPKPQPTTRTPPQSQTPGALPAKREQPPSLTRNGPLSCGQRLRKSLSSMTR
# Target sequence (P00748 373-615 limits assumed): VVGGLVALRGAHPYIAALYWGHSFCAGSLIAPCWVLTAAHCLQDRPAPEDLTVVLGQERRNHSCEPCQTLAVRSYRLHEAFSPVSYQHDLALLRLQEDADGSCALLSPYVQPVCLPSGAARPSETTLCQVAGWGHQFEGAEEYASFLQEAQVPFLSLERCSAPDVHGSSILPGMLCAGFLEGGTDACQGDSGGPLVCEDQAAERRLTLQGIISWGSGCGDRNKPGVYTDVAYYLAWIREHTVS
# FXIa inh = inhibitors of human coagulation factor XIa; purified FXIa, Boc-Glu-Ala-Arg-AMC fluorogenic substrate; AID 798; inhibition, % at 5 µM; P03951; hit rate 0.14% among 220,000;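 active means inhibition of at least 40%; inactive means inhibition below 40%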;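 further: fluorescence of freed AMC excited at 355 nm; 0% = enzyme without compound and 100% = no enzyme blank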
# Thrombin inh = inhibitors of human thrombin; P00734; alpha-thrombin, Boc-VPR-AMC fluorogenic substrate cleavage; inhibition, % at 5 µM; hit rate 0.26% among 220,000; AID 1046;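 active means inhibition at or above 40%; inactive means inhibition below 40%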;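 further: 0% = enzyme with no compound and 100% = wells without enzyme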
#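 Material: Human alpha-thrombin protein | Buffer or medium: pH 7.5 Tris-saline with Tween 20 | Reagent: Boc-VPR-AMC substrate, 15 µM final | Schedule: Reaction at ambient temperature | Detection: AMC fluorescence at 355 nm excitation and 460 nm emission | Evaluation: Percent inhibition scaled between no-compound controls and no-enzyme blanks | Controls: no-compound enzyme wells and no-enzyme blanks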
# Active calls of the source: *; nt = not tested or not shown; ! = not confirmed by another sample.
SMILES,hK5 inh,Furin inhibitor,FXIIa inh 1536,FXIa inh,Thrombin inh
CCC(Sc1ncccc1C(=O)O)C(=O)N1CCOCC1 (stereo not drawn),-3,-30,4,-8,-3
CC(NC(=O)c1ccco1)C(=O)OC(C)C(=O)NCc1ccccc1 (stereo not drawn),41*,-9,24,33,0
CCOC(=O)C1CCCN(C(=O)c2cc(-c3ccc(C)cc3)on2)C1 (stereo not drawn),-14,-30,-5,-5,1
CC(C)CNS(=O)(=O)c1ccc(OCC(=O)NCC2CCCO2)c(Cl)c1 (stereo not drawn),-5,-10,0,-6,-5
Cc1ccc(-c2nc(CS(=O)(=O)CC(=O)N3CCc4ccccc4C3)c(C)o2)cc1,-1,-23,51*,36,-8
O=C1CC(c2cc([N+](=O)[O-])ccc2Cl)c2c(ccc3ccccc23)N1 (stereo not drawn),-8,-16,9,3,-3
O=S(=O)(Nc1ncnc2sc3c(c12)CCC3)c1ccc2ccccc2c1,8,-15,14,0,1
COc1ccc(C2C=C(c3ccc(Br)cc3)Nc3nc(N4C(=O)CCC4=O)nn32)cc1 (stereo not drawn),-85,-28,13,-3,53*
O=C(NCc1ccccc1)c1cccnc1N1CCOCC1,72*,-10,-8,2,10
CCCCCCC(=O)N/N=C1\CCCc2ccccc21,-18,-14,8,-4,-12
CCOC(=O)CCc1c(C)nc(-n2[nH]c(C)c(CCO)c2=O)[nH]c1=O,-9,-4,7,-3,-7
CC(C)NC(=S)N/N=C/c1cc(Br)ccc1O,-34,-9,23,25,-1
CCC(O)CNC(=O)CCc1nnc(C2(c3ccc(Cl)cc3)CCC2)o1 (stereo not drawn),0,-25,5,-2,-8
O=c1[nH]nc(SCc2nnc(-c3ccc([N+](=O)[O-])cc3)o2)n1C1CCCCC1,1,-15,6,0,44*
N#CC1=C(N)NC(SCc2ccc(Cl)cc2)=C(C#N)C12CCCCC2,25,-11,1,-7,-4
O=C(COc1cccnc1[N+](=O)[O-])Nc1ccc(Cl)c(S(=O)(=O)N2CCOCC2)c1,-1,-19,1,10,-3
COc1nc2c(c(-c3cc(Br)cs3)c1C#N)Cc1ccccc1-2,-9,-20,-4,-6,-10
O=C(c1ccc(Cl)cc1)N1CCc2c([nH]c3ccccc23)C1C(F)(F)F (stereo not drawn),3,4,1,-7,-12
N#CC1=C(N)NC(SCc2ccccc2)=C(C#N)C12CCCC2,45*,6,19,10,25
COc1ccc(C)cc1S(=O)(=O)N1CCOCC1,-3,-13,6,-4,-10
Oc1cccc(-c2nc3ccccc3s2)c1,63*,-16,12,14,104*
CCCN1C(=O)C(NC(C)=O)c2ccccc21 (stereo not drawn),-16,-23,-2,3,-9
CC(C)(C)c1ccc(C(=O)N/N=C/c2ccc(OCCCF)cc2)cc1,-19,-32,-3,5,1
O=C(CCN1C(=O)C2C3C=CC(C3)C2C1=O)NC1CCCc2ccccc21 (stereo not drawn),53*,-16,23,13,14
CC1CCC2(CC1)OCC1(CCC3(COC4(CCC(C)CC4)OC3)C1=O)CO2 (stereo not drawn),-6,-9,-1,-2,nt
SMILES,hK5 inh,Furin inhibitor,FXIIa inh 1536,FXIa inh,Thrombin inh
O=C(O)Cn1c(SCCOc2ccccc2)nc2ccccc21,42*,-23,23,-1,4
CCOc1ccc(-c2nnc3sc(-c4c(OC)cccc4OC)nn23)cc1,nt,10,nt,nt,nt
C/C(=N\Nc1ccc(Cl)c(C(=O)O)c1)c1cccc([N+](=O)[O-])c1,32,2,32,39,56*
Cc1ccc(CNC(=O)CSc2nc3ccsc3c(=O)n2NC(=O)c2ccccc2)cc1,-3,-8,1,-2,-7
O=C(CN1CCOCC1)Nc1cccc(S(=O)(=O)N2CCCCCC2)c1,-1,-14,3,0,nt
O=C(NCc1ccccc1)C1CCCN1S(=O)(=O)c1cccc2cccnc12 (stereo not drawn),46*,-9,1,-9,-9
COC(=O)CS(=O)(=O)c1nnc([C@H](Cc2ccccc2)NC(=O)OC(C)(C)C)o1,-5,0,42*,0,2
COc1ccc(C2CC(=O)C(C(c3ccc(O)cc3)C3C(=O)CC(c4ccc(OC)cc4)CC3=O)C(=O)C2)cc1 (stereo not drawn),50*,4,45*,26,34
CCOC(=O)c1ccc(NC(=O)COc2ccc(S(=O)(=O)NC(C)C)cc2)cc1,-15,-6,4,-5,4
O=C(N/N=C/C(Cl)=C\c1ccccc1)c1cnccn1,56*,3,18,7,17
CCOC(=O)NC(=O)/C(C#N)=C(/C)N(C)C,-11,0,0,-6,-4
